Test results taken from ChEMBL document CHEMBL1152472, “AdeIJK, a resistance-nodulation-cell division pump effluxing multiple antibiotics in Acinetobacter baumannii” (2008).
≈ marks a conversion by molar mass, not a printed value.

Tests used:
[1] = system: Acinetobacter baumannii; assay: Antimicrobial activity against Acinetobacter baumannii BM4454 isolated from patient with urinary tract infection by E test; format: functional; details: BM4454, Urine
Summary of the method: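 MIC read by E-test strip on solid medium against the multiresistant AdeABC-overexpressing urinary isolate. Strains were grown at 37°C in brain heart infusion or LB.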

[2] = system: Acinetobacter baumannii; assay: Antimicrobial activity against Acinetobacter baumannii BM4652 expressing adeIJK genes with pAT807 isolated from patient with urinary tract infection by E test; format: functional; details: BM4652, Urine
Summary of the method: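 E-test MIC on solid medium, with 0.005 mM IPTG added to induce adeIJK carried on plasmid pAT807 in the ΔadeIJK host. Growth was at 37°C.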

[3] = system: Acinetobacter baumannii; assay: Antimicrobial activity against Acinetobacter baumannii BM4579 expressing adeIJK genes with pAT807 isolated from patient with urinary tract infection by E test; details: BM4579, Urine
[4] = system: Acinetobacter baumannii; assay: Antimicrobial activity against Acinetobacter baumannii BM4651 expressing deltaadeABC genes isolated from patient with urinary tract infection by E test; details: BM4651, Urine
[5] = system: Acinetobacter baumannii; assay: Antimicrobial activity against Acinetobacter baumannii BM4579 expressing deltaadeIJK genes isolated from patient with urinary tract infection by E test; format: functional; details: BM4579, Urine
Summary of the method: (§1)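 MICs determined on solid medium (Mueller-Hinton agar) by E-test. The strains are deletion-insertion derivatives of multiresistant urinary isolate BM4454 that lack adeIJK, adeABC or both. Strains were grown at 37°C in brain heart infusion broth or agar or in LB.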

[6] = system: Acinetobacter baumannii; assay: Antimicrobial activity against Acinetobacter baumannii BM4652 expressing adeABC adeIJK double mutant isolated from patient with urinary tract infection by E test; format: functional; details: BM4652, Urine; summary of the method: as §1
[7] = system: Acinetobacter baumannii; assay: Antimicrobial activity against Acinetobacter baumannii BM4652 expressing adeIJK genes with pAT807 isolated from patient with urinary tract infection by agar dilution method; format: functional; details: BM4652, Urine
Summary of the method: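 Agar-dilution MIC (ticarcillin, SDS), with 0.005 mM IPTG added to induce plasmid pAT807-borne adeIJK in the ΔadeIJK background. Growth was at 37°C.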

[8] = system: Acinetobacter baumannii; assay: Antimicrobial activity against Acinetobacter baumannii BM4579 expressing adeIJK genes with pAT807 isolated from patient with urinary tract infection by E test; format: functional; details: BM4579, Urine, in the assay text read “agar dilution method” for “E test”
[9] = system: Acinetobacter baumannii; assay: Antimicrobial activity against Acinetobacter baumannii BM4454 isolated from patient with urinary tract infection by agar dilution method; format: functional; details: BM4454, Urine
Summary of the method: (§2)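 MIC by agar dilution, the method used for ticarcillin and SDS. Strains were grown at 37°C in brain heart infusion or LB.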

[10] = system: Acinetobacter baumannii; assay: Antimicrobial activity against Acinetobacter baumannii BM4579 expressing deltaadeIJK genes isolated from patient with urinary tract infection by agar dilution method; format: functional; details: BM4579, Urine
Summary of the method: (§3)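 MICs determined by agar dilution on Mueller-Hinton agar with 10^4 CFU/spot; this method was used for ticarcillin and SDS. The strains are ΔadeIJK or ΔadeABC ΔadeIJK deletion-insertion derivatives of urinary isolate BM4454, grown at 37°C in brain heart infusion or LB medium.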

[11] = system: Acinetobacter baumannii; assay: Antimicrobial activity against Acinetobacter baumannii BM4651 expressing deltaadeIJK genes isolated from patient with urinary tract infection by agar dilution method; format: functional; details: BM4651, Urine, in the assay text read “deltaadeABC” for “deltaadeIJK”; summary of the method: as §2
[12] = system: Acinetobacter baumannii; assay: Antimicrobial activity against Acinetobacter baumannii BM4652 expressing adeABC adeIJK double mutant isolated from patient with urinary tract infection by agar dilution method; format: functional; details: BM4652, Urine; summary of the method: as §3

CC[C@H]1OC(=O)[C@H](C)[C@@H](O[C@H]2C[C@@](C)(OC)[C@@H](O)[C@H](C)O2)[C@H](C)[C@@H](O[C@@H]2O[C@H](C)C[C@H](N(C)C)[C@H]2O)[C@](C)(O)C[C@@H](C)CN(C)[C@H](C)[C@@H](O)[C@]1(C)O [AZITHROMYCIN] was tested, and the MIC [1] was 96 µg/mL (≈ 128 µM), the MIC [2] was 24 µg/mL (≈ 32 µM) and the MIC [3] was 96 µg/mL (≈ 128 µM). For the same molecule, the MIC [4] was 1.5 µg/mL (≈ 2 µM), the MIC [5] was 96 µg/mL (≈ 128 µM) and the MIC [6] was 1.5 µg/mL (≈ 2 µM).
In the case of CO/N=C(\C(=O)N[C@@H]1C(=O)N2C(C(=O)O)=C(COC(C)=O)CS[C@H]12)c1csc(N)n1 [CEFOTAXIME], the MIC [1] is reported as 8 µg/mL (≈ 17.6 µM), the MIC [2] is reported as 0.25 µg/mL (≈ 0.549 µM) and the MIC [3] is reported as 3 µg/mL (≈ 6.59 µM). It also gave an MIC [4] of 8 µg/mL (≈ 17.6 µM), an MIC [5] of 1.5 µg/mL (≈ 3.29 µM) and an MIC [6] of 1.5 µg/mL (≈ 3.29 µM).
O=C(N[C@H](CO)[C@H](O)c1ccc([N+](=O)[O-])cc1)C(Cl)Cl [CHLORAMPHENICOL] gave an MIC [1] of 256 µg/mL (≈ 792 µM), an MIC [2] of 6 µg/mL (≈ 18.6 µM) and an MIC [3] of 96 µg/mL (≈ 297 µM). The MIC [4] was 128 µg/mL (≈ 396 µM), the MIC [5] was 64 µg/mL (≈ 198 µM) and the MIC [6] was 16 µg/mL (≈ 49.5 µM).
With CCC[C@@H]1C[C@@H](C(=O)N[C@@H]([C@H]2O[C@H](SC)[C@H](O)[C@@H](O)[C@H]2O)[C@H](C)Cl)N(C)C1 [CLINDAMYCIN] the MIC [1] was > 256 µg/mL, the MIC [2] was 2 µg/mL (≈ 4.71 µM) and the MIC [3] was 48 µg/mL (≈ 113 µM). The MIC [4] was > 256 µg/mL, the MIC [5] was 48 µg/mL (≈ 113 µM) and the MIC [6] was 2 µg/mL (≈ 4.71 µM).
In the case of CC[C@H]1OC(=O)[C@H](C)[C@@H](O[C@H]2C[C@@](C)(OC)[C@@H](O)[C@H](C)O2)[C@H](C)[C@@H](O[C@@H]2O[C@H](C)C[C@H](N(C)C)[C@H]2O)[C@](C)(O)C[C@@H](C)C(=O)[C@H](C)[C@@H](O)[C@]1(C)O [ERYTHROMYCIN], the MIC [1] is reported as 12 µg/mL (≈ 16.4 µM), the MIC [2] is reported as 3 µg/mL (≈ 4.09 µM) and the MIC [3] is reported as 12 µg/mL (≈ 16.4 µM). It also gave an MIC [4] of 4 µg/mL (≈ 5.45 µM), an MIC [5] of 8 µg/mL (≈ 10.9 µM) and an MIC [6] of 1.5 µg/mL (≈ 2.04 µM).
C[C@@H](O)[C@H]1C(=O)N2C(C(=O)O)=C(SCCNC=N)C[C@H]12 [IMIPENEM ANHYDROUS] gave an MIC [1] of 0.5 µg/mL (≈ 1.67 µM), an MIC [2] of 96 µg/mL (≈ 321 µM) and an MIC [3] of 0.25 µg/mL (≈ 0.835 µM). The MIC [4] was 0.5 µg/mL (≈ 1.67 µM), the MIC [5] was 0.25 µg/mL (≈ 0.835 µM) and the MIC [6] was 0.25 µg/mL (≈ 0.835 µM).
With C[C@H]1COc2c(N3CCN(C)CC3)c(F)cc3c(=O)c(C(=O)O)cn1c23.C[C@H]1COc2c(N3CCN(C)CC3)c(F)cc3c(=O)c(C(=O)O)cn1c23.O [LEVOFLOXACIN] the MIC [1] was 12 µg/mL, the MIC [2] was 2 µg/mL and the MIC [4] was 3 µg/mL. It also gave an MIC [5] of 6 µg/mL and an MIC [6] of 0.38 µg/mL.
In the case of CN(C)c1ccc(O)c2c1C[C@H]1C[C@H]3[C@H](N(C)C)C(O)=C(C(N)=O)C(=O)[C@@]3(O)C(O)=C1C2=O [MINOCYCLINE], the MIC [1] is reported as 1.5 µg/mL (≈ 3.28 µM), the MIC [2] is reported as 0.75 µg/mL (≈ 1.64 µM) and the MIC [3] is reported as 1 µg/mL (≈ 2.19 µM). It also gave an MIC [4] of 0.5 µg/mL (≈ 1.09 µM), an MIC [5] of 0.25 µg/mL (≈ 0.546 µM) and an MIC [6] of 0.064 µg/mL (≈ 0.14 µM).
With COc1c(N2C[C@@H]3CCCN[C@@H]3C2)c(F)cc2c(=O)c(C(=O)O)cn(C3CC3)c12 [MOXIFLOXACIN] the MIC [1] was 12 µg/mL (≈ 29.9 µM), the MIC [3] was 16 µg/mL (≈ 39.9 µM) and the MIC [4] was 3 µg/mL (≈ 7.47 µM). The MIC [5] was 12 µg/mL (≈ 29.9 µM) and the MIC [6] was 0.5 µg/mL (≈ 1.25 µM).
For CCn1cc(C(=O)O)c(=O)c2cc(F)c(N3CCN(C)CC3)cc21 [PEFLOXACIN], the MIC [1] was 48 µg/mL (≈ 144 µM), the MIC [2] was 12 µg/mL (≈ 36 µM) and the MIC [3] was 48 µg/mL (≈ 144 µM). The MIC [4] was 24 µg/mL (≈ 72 µM), the MIC [5] was 24 µg/mL (≈ 72 µM) and the MIC [6] was 4 µg/mL (≈ 12 µM).
CO[C@H]1/C=C/O[C@@]2(C)Oc3c(C)c(O)c4c(O)c(c(/C=N/N5CCN(C)CC5)c(O)c4c3C2=O)NC(=O)/C(C)=C\C=C\[C@H](C)[C@H](O)[C@@H](C)[C@@H](O)[C@@H](C)[C@H](OC(C)=O)[C@@H]1C [RIFAMPIN] gave an MIC [1] of 4 µg/mL (≈ 4.86 µM), an MIC [2] of 1.5 µg/mL (≈ 1.82 µM) and an MIC [3] of 2 µg/mL (≈ 2.43 µM). The MIC [4] was 4 µg/mL (≈ 4.86 µM), the MIC [5] was 2 µg/mL (≈ 2.43 µM) and the MIC [6] was 2 µg/mL (≈ 2.43 µM).
With CN(C)[C@@H]1C(O)=C(C(N)=O)C(=O)[C@@]2(O)C(O)=C3C(=O)c4c(O)cccc4[C@@](C)(O)[C@H]3C[C@@H]12 [TETRACYCLINE] the MIC [1] was 48 µg/mL (≈ 108 µM), the MIC [2] was 0.75 µg/mL (≈ 1.69 µM) and the MIC [3] was 6 µg/mL (≈ 13.5 µM). The MIC [4] was 8 µg/mL (≈ 18 µM), the MIC [5] was 4 µg/mL (≈ 9 µM) and the MIC [6] was 0.5 µg/mL (≈ 1.13 µM).
For CC1(C)S[C@@H]2[C@H](NC(=O)[C@H](C(=O)O)c3ccsc3)C(=O)N2[C@H]1C(=O)O [TICARCILLIN], the MIC [7] was > 256 µg/mL, the MIC [8] was > 256 µg/mL and the MIC [9] was 8 µg/mL (≈ 20.8 µM). The MIC [10] was 1 µg/mL (≈ 2.6 µM), the MIC [11] was 8 µg/mL (≈ 20.8 µM) and the MIC [12] was 1 µg/mL (≈ 2.6 µM).
Molecule CN(C)c1cc(NC(=O)CNC(C)(C)C)c(O)c2c1C[C@H]1C[C@H]3[C@H](N(C)C)C(O)=C(C(N)=O)C(=O)[C@@]3(O)C(O)=C1C2=O [TIGECYCLINE] has an MIC [1] of 4 µg/mL (≈ 6.83 µM), an MIC [2] of 3 µg/mL (≈ 5.12 µM) and an MIC [3] of 2 µg/mL (≈ 3.41 µM). For the same molecule, the MIC [4] was 0.5 µg/mL (≈ 0.854 µM), the MIC [5] was 1.5 µg/mL (≈ 2.56 µM) and the MIC [6] was 0.047 µg/mL (≈ 0.0803 µM).
